Results published in ChEMBL document CHEMBL1121727, “Synthesis and biological activity of certain derivatives of oxazinomycin and related oxadiazole nucleosides” (J Med Chem, 1981).
The source made the active and inactive calls. The rule behind the calls is not given here.

Legend:
[1] = system: P388; experiment: Antitumor activity against leukemia P388 cells; Inactive; type: functional, cell-based; conditions: Mus musculus
[2] = system: L1210; experiment: Antitumor activity against L1210 cells; Inactive; type: functional, cell-based; conditions: Mus musculus
[3] = system: Human alphaherpesvirus 1; experiment: In vitro antiviral activity against herpes simplex virus/1(HSV/1) expressed as viral rating (VR); type: functional
Procedure, shortened: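 Antiviral assay in KB cells against HSV type 1 over 1000 to 1 μg/mL. Inhibition of viral cytopathic effect was read after 72 h at 37 °C and scored as virus rating (VR). VR ≥ 0.5 was taken as moderate to definite activity. Ribavirin and acyclovir served as controls.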

[4] = system: Human alphaherpesvirus 1; experiment: In vitro antiviral activity against herpes simplex virus/1(HSV/1) expressed as viral rating (VR); Inactive; type: functional, organism-based
Procedure, shortened: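 Tested in vitro in KB cells infected with HSV type 1 at 1000 to 1 μg/mL. Plates were incubated 72 h at 37 °C, and inhibition of viral cytopathic effect was scored as a virus rating (VR). VR ≥ 0.5 was taken as moderate to definite activity. Ribavirin and acyclovir served as controls.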

[5] = system: L1210; experiment: Inhibition of RNA, DNA, and protein synthesis in L1210 cells at 8*10e-7 M.
[6] = system: L1210; experiment: Antitumor activity against L1210 cells; type: functional, cell-based; conditions: Mus musculus
[7] = system: HeLa; experiment: Antitumor activity against HeLa cells; type: functional, cell-based; conditions: Homo sapiens

Structure (SMILES) | Activity [1] | Activity [2] | VR [3] | also measured
O=c1nc2c(co1)[C@@H]1O[C@H](CO)[C@@H](O)[C@@H]1O2 | inactive | inactive |  | 
NC(=O)c1ncn([C@@H]2O[C@H](CO)[C@@H](O)[C@H]2O)n1 [RIBAVIRIN] |  |  | 1.2 | 
C[C@H]1OC(c2coc(=O)[nH]c2=O)[C@H](O)[C@@H]1O (some centres not stated) | inactive | inactive |  | 
O=c1[nH]c(=O)n([C@H]2C[C@H](O)[C@@H](CO)O2)o1 | inactive | inactive |  | VR [4]: inactive
CC(=O)O[C@H]1C[C@H](c2coc(=O)[nH]c2=O)O[C@@H]1CO | inactive | inactive |  | 
O=c1[nH]c(=O)c([C@@H]2O[C@H](CO)[C@@H](O)[C@H]2O)co1 |  |  |  | Inhibition [5]: 5%; IC50 [6]: 300 nM; IC50 [7]: 500 nM
Nc1nc2c(ncn2COCCO)c(=O)[nH]1 [ACYCLOVIR] |  |  | 1.4 | 
O=c1[nH]c(=O)n(C2O[C@H](CO)[C@@H](O)[C@H]2O)o1 (some centres not stated) | inactive | inactive | 0.65 | 
O=c1[nH]c(=O)c([C@@H]2O[C@H](COP(=O)(O)O)[C@@H](O)[C@H]2O)co1 | inactive | inactive |  | 
O=c1[nH]oc(=O)[nH]1 | inactive | inactive |  | VR [4]: inactive
